The text below walks through data of ChEMBL document CHEMBL4396951, “Optimization and anti-inflammatory evaluation of methyl gallate derivatives as a myeloid differentiation protein 2 inhibitor” (Bioorg Med Chem, 2019).

Calls of active or inactive are those of the source. The rule behind the calls is not given here. Bounds are passed on as bounds.

Series [1] concerns Peritoneal macrophage. The experiment in a line: Antiinflammatory activity in C57BL/6 mouse primary peritoneal macrophages assessed as inhibition of LPS-induced TNFalpha production at 10 uM preincubated for 30 mins followed by LPS stimulation and measured after 24 hrs by sandwich ELISA. Format: functional, cell-based. Put shortly: (§1)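 Thioglycollate-elicited mouse peritoneal macrophages in RPMI-1640/10% FBS. Compound pretreatment for 30 min (10 μM for single-point screening, graded concentrations for dose-response), then 0.5 μg/mL LPS for 24 h. TNF-α and IL-6 in culture medium measured by sandwich ELISA and normalized to total protein in cell lysates; n = 3.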
Background: ELISA stands for enzyme-linked immunosorbent assay.

In series [2] the test system is Peritoneal macrophage. The experiment in a line: Antiinflammatory activity in C57BL/6 mouse primary peritoneal macrophages assessed as inhibition of LPS-induced IL-6 production at 10 uM preincubated for 30 mins followed by LPS stimulation and measured after 24 hrs by sandwich ELISA. In kind it is functional, cell-based. Put shortly: as §1
Series [3] relates to Peritoneal macrophage. The experiment in a line: Antiinflammatory activity in C57BL/6 mouse primary peritoneal macrophages assessed as inhibition of LPS-induced IL-6 production preincubated for 30 mins followed by LPS stimulation and measured after 24 hrs by sandwich ELISA. Format: functional, cell-based. An outline of the steps:
as §1

Series [4] concerns Peritoneal macrophage. The experiment in a line: Antiinflammatory activity in C57BL/6 mouse primary peritoneal macrophages assessed as inhibition of LPS-induced TNFalpha production preincubated for 30 mins followed by LPS stimulation and measured after 24 hrs by sandwich ELISA. In kind it is functional, cell-based. Put shortly:
as §1

Series [5] deals with Peritoneal macrophage. The experiment in a line: Antiinflammatory activity in C57BL/6 mouse primary peritoneal macrophages assessed as inhibition of LPS-induced TNFalpha production at 10 uM preincubated for 30 mins followed by LPS stimulation and measured after 24 hrs by sandwich ELISA relative to control. To be noted: C57BL/6, Peritoneal macrophage. In kind it is functional. Put shortly:
as §1

The test system of series [6] is Peritoneal macrophage. The experiment in a line: Antiinflammatory activity in C57BL/6 mouse primary peritoneal macrophages assessed as inhibition of LPS-induced IL-6 production at 10 uM preincubated for 30 mins followed by LPS stimulation and measured after 24 hrs by sandwich ELISA relative to control. Format: functional. The note with it: C57BL/6, Peritoneal macrophage. An outline of the steps:
as §1

Series [7] can be described thus: Stability of compound in pH 7.4 phosphate buffer at 20 uM measured up to 25 mins by UV-VIS spectroscopy. To be noted: pH 7.4, 25 min. Format: physicochemical.

By inhibition is commonly meant the share of the control response that was lost under treatment. In the case of `CN(C)c1cccc(C(=O)Nc2ccc3c(c2)CCC3)c1`, the inhibition entry in the series on Peritoneal macrophage [1] and in the series with Peritoneal macrophage [2] was “Active” throughout.
In the case of `O=C(CCCc1c[nH]c2ccccc12)Nc1ccc2c(c1)CCC2`, the inhibition entry with Peritoneal macrophage [1] and in the series on Peritoneal macrophage [2] was “Active” each time.
In the case of `COc1ccc(CNC(=O)c2cc(O)c(O)c(O)c2)cc1OC`, the inhibition result with Peritoneal macrophage [1] and with Peritoneal macrophage [2] was “Active” in each case.
With `O=C(Nc1ccc(F)cc1)c1cc(O)c(O)c(O)c1`, the inhibition entry in the series on Peritoneal macrophage [1] and in the series with Peritoneal macrophage [2] was “Active” in each case.
For `O=C(/C=C/c1cccc(OC(F)(F)F)c1)Nc1ccc2c(c1)CCC2`, the inhibition result in the series on Peritoneal macrophage [1] and in the series with Peritoneal macrophage [2] was “Active” each time.
Turning to `O=C(Nc1ccc2c(c1)CCC2)c1ccccc1C(F)(F)F`, the inhibition result with Peritoneal macrophage [1] and in the series with Peritoneal macrophage [2] was “Active” in each case.
For `CC(=O)Nc1ccc(C(=O)Nc2ccc3c(c2)CCC3)cc1`, the inhibition result in the series on Peritoneal macrophage [1] and in the series with Peritoneal macrophage [2] was “Active” in each case.
Regarding `CCN(CC)c1ccc(C(=O)Nc2ccc3c(c2)CCC3)cc1`, the inhibition entry in the series on Peritoneal macrophage [1] and with Peritoneal macrophage [2] was “Active” throughout.
`COc1cc(NC(=O)c2cc(O)c(O)c(O)c2)cc(OC)c1`: the inhibition entry in the series on Peritoneal macrophage [1] and with Peritoneal macrophage [2] was “Active” throughout.
As for `CN(C)c1ccccc1C(=O)Nc1ccc2c(c1)CCC2`, the inhibition result with Peritoneal macrophage [3] and in the series with Peritoneal macrophage [4] was “Dose-dependent effect” each time. Further, the inhibition entry in the series with Peritoneal macrophage [1] and with Peritoneal macrophage [2] was “Active” throughout. Further, the inhibition at 10 µM in the series with Peritoneal macrophage [5] and with Peritoneal macrophage [6] was greater than 50% in each case. Further, the Stability entry in series [7] is listed as “Stable”.
Regarding `O=C(NCc1ccccc1)c1cc(O)c(O)c(O)c1`, the inhibition result with Peritoneal macrophage [1] and with Peritoneal macrophage [2] was “Active” each time.
Turning to `O=C(Nc1ccc(N2CCOCC2)cc1)c1cc(O)c(O)c(O)c1`, the inhibition result with Peritoneal macrophage [1] and in the series on Peritoneal macrophage [2] was “Active” in each case.
Consider `COc1ccc(OC)c(/C=C/C(=O)Nc2ccc3c(c2)CCC3)c1`, for which the inhibition entry with Peritoneal macrophage [1] and with Peritoneal macrophage [2] was “Active” throughout.
`COc1ccccc1CNC(=O)c1cc(O)c(O)c(O)c1`: the inhibition result in the series with Peritoneal macrophage [1] and in the series with Peritoneal macrophage [2] was “Active” each time.
Take `Cc1ccc(C(=O)Nc2ccc3c(c2)CCC3)s1`: the inhibition result in the series on Peritoneal macrophage [1] and in the series on Peritoneal macrophage [2] was “Active” in each case.
Regarding `COc1cc(/C=C/C(=O)Nc2ccc3c(c2)CCC3)cc(OC)c1O`, the inhibition result with Peritoneal macrophage [1] and in the series with Peritoneal macrophage [2] was “Active” each time.
Turning to `Cc1ncsc1C(=O)Nc1ccc2c(c1)CCC2`, the inhibition entry in the series on Peritoneal macrophage [1] and in the series with Peritoneal macrophage [2] was “Active” throughout.
Turning to `O=C(Nc1ccc2c(c1)CCC2)c1cc(Cl)nc(Cl)c1`, the inhibition result with Peritoneal macrophage [1] and in the series on Peritoneal macrophage [2] was “Active” in each case.
As for `O=C(Cc1cccc2ccccc12)Nc1ccc2c(c1)CCC2`, the inhibition result with Peritoneal macrophage [3] and in the series with Peritoneal macrophage [4] was “Dose-dependent effect” throughout. In addition, the inhibition entry in the series with Peritoneal macrophage [1] and with Peritoneal macrophage [2] was “Active” in each case. Also, the inhibition at 10 µM in the series with Peritoneal macrophage [5] and in the series with Peritoneal macrophage [6] was greater than 50% each time. Also, the Stability result in series [7] is given as “Stable”.
Turning to `CN1CCN(c2ccc(NC(=O)c3cc(O)c(O)c(O)c3)cc2)CC1`, the inhibition entry in the series with Peritoneal macrophage [1] and with Peritoneal macrophage [2] was “Active” throughout.
For `O=C(Nc1ccc2c(c1)CCC2)c1c(Cl)cccc1Cl`, the inhibition result with Peritoneal macrophage [1] and in the series on Peritoneal macrophage [2] was “Active” in each case.
With `O=C(Nc1ccc2cc[nH]c2c1)c1cc(O)c(O)c(O)c1`, the inhibition result in the series with Peritoneal macrophage [1] and in the series on Peritoneal macrophage [2] was “Active” each time.
As to `COc1ccc(/C=C/C(=O)Nc2ccc3c(c2)CCC3)cc1OC`, the inhibition entry with Peritoneal macrophage [1] and in the series on Peritoneal macrophage [2] was “Active” in each case.
As to `COc1cc(/C=C/C(=O)Nc2ccc3c(c2)CCC3)cc(OC)c1OC`, the inhibition entry in the series on Peritoneal macrophage [1] and in the series on Peritoneal macrophage [2] was “Active” each time.
In the case of `O=C(Nc1ccccc1)c1cc(O)c(O)c(O)c1`, the inhibition result in the series with Peritoneal macrophage [1] and in the series with Peritoneal macrophage [2] was “Active” in each case.
Consider `CN1CCN(Cc2ccc(NC(=O)c3cc(O)c(O)c(O)c3)cc2)CC1`, for which the inhibition entry with Peritoneal macrophage [1] and with Peritoneal macrophage [2] was “Active” throughout.
For `O=C(/C=C/c1ccccc1C(F)(F)F)Nc1ccc2c(c1)CCC2`, the inhibition result in the series with Peritoneal macrophage [1] and in the series with Peritoneal macrophage [2] was “Active” each time.
As to `COc1ccc2cc(C(=O)Nc3ccc4c(c3)CCC4)[nH]c2c1`, the inhibition result in the series on Peritoneal macrophage [3] and in the series with Peritoneal macrophage [4] was “Dose-dependent effect” in each case. Besides, the inhibition result in the series with Peritoneal macrophage [1] and in the series on Peritoneal macrophage [2] was “Active” throughout. Further, the inhibition at 10 µM with Peritoneal macrophage [5] and in the series with Peritoneal macrophage [6] was greater than 50% each time. The Stability entry in series [7] is “Stable”.
Regarding `O=C(Nc1ccc2c(c1)CCC2)c1ccc(Cl)c([N+](=O)[O-])c1`, the inhibition entry in the series with Peritoneal macrophage [1] and with Peritoneal macrophage [2] was “Active” throughout.
For `O=C(Nc1ccc2c(c1)CCC2)c1cc2ccccc2[nH]1`, the inhibition entry with Peritoneal macrophage [1] and in the series on Peritoneal macrophage [2] was “Active” in each case.
Turning to `CC(=O)N1CCc2cc(NC(=O)c3cc(O)c(O)c(O)c3)ccc21`, the inhibition entry in the series on Peritoneal macrophage [1] and in the series on Peritoneal macrophage [2] was “Active” in each case.
Consider `COc1ccc(/C=C/C(=O)Nc2ccc3c(c2)CCC3)cc1O`, for which the inhibition result in the series with Peritoneal macrophage [1] and in the series with Peritoneal macrophage [2] was “Active” throughout.
As to `O=C(Nc1ccc2c(c1)CCC2)c1cccc(N2CCOCC2)c1`, the inhibition result in the series with Peritoneal macrophage [1] and in the series with Peritoneal macrophage [2] was “Active” each time.
As for `O=C(Nc1ccc2c(c1)CCC2)c1cccc(N2CCCC2)c1`, the inhibition entry in the series with Peritoneal macrophage [1] and with Peritoneal macrophage [2] was “Active” throughout.
For `CCOc1ccc(NC(=O)c2cc(O)c(O)c(O)c2)cc1`, the inhibition result with Peritoneal macrophage [1] and in the series with Peritoneal macrophage [2] was “Active” in each case.
With `O=C(Cc1ccc([N+](=O)[O-])cc1[N+](=O)[O-])Nc1ccc2c(c1)CCC2`, the inhibition result in the series with Peritoneal macrophage [1] and with Peritoneal macrophage [2] was “Active” throughout.
On to `COc1ccc(NC(=O)c2cc(O)c(O)c(O)c2)cc1`, for which the inhibition entry in the series with Peritoneal macrophage [1] and in the series on Peritoneal macrophage [2] was “Active” each time.
As for `COc1cc(CC(=O)Nc2ccc3c(c2)CCC3)cc(OC)c1`, the inhibition entry in the series with Peritoneal macrophage [1] and with Peritoneal macrophage [2] was “Active” throughout.
